PGC1a acetyl inh – modulators of PGC1a acetylation; U2OS PGC1a acetylation, AlphaScreen anti-acetyl-lysine; with virally co-expressed GCN5 acetyltransferase; inhibition, % at 15.6 µM; hit rate 0.17% among 350,000;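 active = every replicate shows inhibition of at least 40%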
SIRT5 inh – inhibitors of human sirtuin-5 desuccinylase; Purified SirT5, succinyl-peptide AMC, trypsin-coupled fluorescence; inhibition, % at 15 µM; hit rate 1.1% among 330,000; in the data active = inhibition above about 15%
Target sequence (Q9NXA8 whole entry, looked up): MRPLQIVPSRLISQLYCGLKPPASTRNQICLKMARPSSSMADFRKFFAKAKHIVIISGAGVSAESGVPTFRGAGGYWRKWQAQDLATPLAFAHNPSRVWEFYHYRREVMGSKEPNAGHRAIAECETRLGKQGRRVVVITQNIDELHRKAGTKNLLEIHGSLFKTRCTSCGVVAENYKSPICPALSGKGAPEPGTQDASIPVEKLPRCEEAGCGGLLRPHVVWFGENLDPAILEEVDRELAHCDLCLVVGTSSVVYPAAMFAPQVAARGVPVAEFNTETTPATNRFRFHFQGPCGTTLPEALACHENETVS
Cneo AK release – Cryptococcus neoformans lysis via adenylate kinase release | C. neoformans lysis, adenylate kinase release luminescence, 4 h; normalised: neutral wells 0, clomiphene wells 100 | lysis activity, % at 15 µM | hit rate 0.2% among 360,000 | AID 651654;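 active = mean lysis activity across replicates of at least 80%, whatever share of replicates individually reach that level; inactive = mean lysis activity below 80%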
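Signal: Adenylate kinase release luminescence | Assay system: Log-phase Cryptococcus neoformans yeast cells | Input: Cells at 5 × 10^6 per mL | Buffer or medium: Fresh YPD growth medium | Compound: Single dose | Schedule: Static 4 h at 37 °C with compound, 1 h detection | Controls: Clomiphene | Read-out: Luminescence rise reflecting yeast cell lysis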
Statin myotox sup – protects C2C12 myotubes from simvastatin toxicity; rescue of ATP level, % at 7.49 µM; hit rate 0.78% among 330,000; ATP luminescence, 48 h; scaled: DMSO 0, geranylgeraniol control 100;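 active = mean ATP rescue above about 67%, or every replicate alone reaching that limit, limit read from the data, passing the limit was not always enough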;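 note: myotubes were challenged with 10 µM simvastatin during compound exposure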
Ecoli rRNA inh – selective bacterial rRNA inhibition in E. coli. GFP signal change (wild-type ribosome), % (concentration not given with the values). E. coli WT GFP vs humanized-ribosome RFP mutants, fluorescence, 24 h; active compounds read low; DMSO median 0, no signal -100. hit rate 1.6% among 350,000;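 active = significant combined selectivity score with lowered wild-type GFP, culture density cut under 30%, mutant RFP and density less affected; inactive = any of these conditions unmet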
S100A4 MyoIIA – S100A4-myosin IIA interaction inhibition; P26447; AID 652163; S100A4/TAMRA-MyoIIA peptide fluorescence polarization; hit rate 0.14% among 360,000; inhibition, % at 10.7 µM;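 active = mean inhibition of at least 70% across replicates, with every replicate also reaching that level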
Target sequence (P26447 whole entry, looked up): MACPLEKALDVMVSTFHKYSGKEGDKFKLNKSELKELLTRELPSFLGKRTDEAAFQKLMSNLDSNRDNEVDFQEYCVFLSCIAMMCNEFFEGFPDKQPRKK
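Material: S100A4 monomer protein | Medium: HEPES pH 7.2 with CaCl2, KCl, NaCl, DTT, Triton | Reagent: Labelled myosin peptide probe, 5 nM | Doses: One dose per compound | Times: 5 min incubation before reading | Benchmarks: Neutral control DMSO, positive control TFP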
Large screens that a line does not name were inactive. Shown are actives, neighbours in structure and some others; about 3% of the full set was active somewhere.

COc1cccc(CN2CC3(CCN(C(=O)Nc4c(C)noc4C)CC3)c3c([nH]c4cc(OC)ccc34)[C@@H]2CO)c1	none (no result: PGC1a acetyl inh, SIRT5 inh, Cneo AK release, Statin myotox sup, S100A4 MyoIIA)
Cc1cccc(OCCSCc2nc3ccccc3[nH]2)c1	Statin myotox sup 81 (no result: SIRT5 inh, Ecoli rRNA inh, S100A4 MyoIIA)
Cc1noc(C)c1NC(=O)N(C)C[C@@H]1OCCCC[C@@H](C)Oc2ccc(NC(=O)c3ccncc3)cc2C(=O)N([C@H](C)CO)C[C@H]1C	none
Fc1ccccc1OCCCN1CCOCC1	Statin myotox sup 169 (no result: SIRT5 inh, Ecoli rRNA inh, S100A4 MyoIIA)
Cc1nc(SCC(=O)N(C)C2CCCCC2)[nH]c(=O)c1Cc1ccccc1	Ecoli rRNA inh -26 (no result: SIRT5 inh)
Cc1ccc(S(=O)(=O)N(C)C[C@@H]2Oc3ncc(C#Cc4ccccc4)cc3C(=O)N([C@H](C)CO)C[C@@H]2C)cc1	SIRT5 inh 16
Cc1ccccc1OCCSCc1nc2ccccc2[nH]1	none (no result: PGC1a acetyl inh, Cneo AK release, Statin myotox sup)
Cc1noc(C)c1-c1ccc(C(=O)Nc2cccc(NS(C)(=O)=O)c2)c2occc12	none
COc1ccc(-c2[nH]ncc2CN2CCCC(C(=O)c3cccc(OC)c3)C2)cc1 (stereo not drawn)	SIRT5 inh 18.0
C[C@@H]1CN([C@H](C)CO)C(=O)c2cc(Br)cnc2O[C@H]1CN(C)C(=O)C1CC1	none (no result: SIRT5 inh, Cneo AK release, S100A4 MyoIIA)
CN(Cc1ccccc1F)C(=O)c1ccc(NS(=O)(=O)c2ccc3[nH]c(=O)[nH]c3c2)cc1	SIRT5 inh 30.7
Cc1ccc(C(=O)N/N=C\c2ccc[nH]2)cn1	none (no result: SIRT5 inh, Ecoli rRNA inh, S100A4 MyoIIA)
CCC(=O)Nc1ccc2c(c1)OC[C@@H](C)N(Cc1ccccn1)C[C@@H](C)[C@@H](OC)CN(C)C2=O	SIRT5 inh 15
CC(C)NC(=O)N1[C@H](C#N)[C@@H](c2ccc(-c3ccc(F)cc3)cc2)[C@@H]1CO	Statin myotox sup 76
O=C(/C=C/Nc1cccc(C(F)(F)F)c1)c1ccco1	none (no result: Cneo AK release, Statin myotox sup)
CCOc1ccc(OCc2ccc(C(=O)NN=Cc3ccc[nH]3)cc2)cc1	PGC1a acetyl inh 47
COc1ccccc1-c1noc(-c2ccncc2)n1	Statin myotox sup 112.0 (no result: SIRT5 inh, Ecoli rRNA inh, S100A4 MyoIIA)
CCC[C@H]1COCCS(=O)(=O)N1Cc1ccccc1F	Statin myotox sup 79.2
C[C@H]1CN([C@@H](C)CO)C(=O)c2cccc(NS(=O)(=O)c3ccc(Cl)cc3)c2O[C@@H]1CN(C)S(=O)(=O)c1cn(C)cn1	none (no result: SIRT5 inh, Cneo AK release, Statin myotox sup, S100A4 MyoIIA)
CCCNC(=O)C[C@H]1CC[C@@H]2[C@@H](COc3ccc(NC(=O)c4cscn4)cc3C(=O)N2C)O1	none
Cc1noc(C)c1NC(=O)NCC[C@@H]1CC[C@H](NC(=O)Nc2cccc(F)c2)[C@H](CO)O1	none
CC(C)CNC(=S)N1CCC(c2nc(-c3ccc(F)cc3)no2)CC1	Ecoli rRNA inh -25.6
Cc1onc(-c2ccccc2)c1C(=O)Nc1ccncc1	none (no result: SIRT5 inh, Ecoli rRNA inh, S100A4 MyoIIA)
COc1ccccc1-c1ccc(SCc2cccc(F)c2)nn1	Ecoli rRNA inh -30 (no result: PGC1a acetyl inh, Cneo AK release, Statin myotox sup)
Cc1cccc(NS(=O)(=O)c2ccc3[nH]c(=O)cc(C(=O)O)c3c2)c1	Ecoli rRNA inh -14.5 (no result: PGC1a acetyl inh, Cneo AK release, Statin myotox sup)
CC[n+]1c(C=C2C=C(C)OC(C)=C2)sc2ccccc21	SIRT5 inh 19 (no result: Cneo AK release)
CCOC(=O)c1c(NC(=O)CSc2nnc(-c3ccccc3)n2CC)sc(C(C)=O)c1C	Ecoli rRNA inh -37.0 (no result: SIRT5 inh)
CCN1CCc2c(OCC(=O)N3CCc4ccccc43)cccc2C1=O	none (no result: PGC1a acetyl inh, Cneo AK release, Statin myotox sup)
COc1ccc(NC(=O)O[C@@H](C)[C@@H]2CN3CCc4c([nH]c5ccc(-c6ccc(OC)cc6)cc45)[C@@H]3C[C@@H]2N(C)C(=O)Nc2ccc(OC)cc2)cc1	Ecoli rRNA inh -27
CO[C@@H]1CN(C)C(=O)c2ccc(NC(=O)c3cccc(F)c3)cc2OC[C@H](C)N(C)C[C@@H]1C	none (no result: SIRT5 inh, Cneo AK release, S100A4 MyoIIA)
CCCCCCN1C[C@@H](O)[C@H](n2cc(COC(=O)c3ccccc3)nn2)C[C@@H]1c1ccc(C)cc1	SIRT5 inh 24
CN1[C@@H]2Cn3c(ccc(C4=CCCCC4)c3=O)[C@H]1[C@@H](C(=O)NCc1cc(F)cc(F)c1)[C@@H]2CO	none (no result: PGC1a acetyl inh)
CC(=O)NC[C@H]1[C@H](c2ccc(C3=CCCC3)cc2)[C@@H](CO)N1C(=O)NC(C)C	none (no result: SIRT5 inh, S100A4 MyoIIA)
